# Source: ChEMBL document CHEMBL1156133, “Losartan-antioxidant hybrids: novel molecules for the prevention of hypertension-induced cardiovascular damage” (J Med Chem, 2009)
# Activity calls are given as the source filed them. The calls are words filed in the database; no cut-off is given here.
# Legend:
# [1] = tested on: Rattus norvegicus; assay: Antihypertensive activity in Wistar rat assessed as decrease in L-NAME-induced HNE-lysine accumulation in vessel walls at 10 mg/kg/day, po for 4 weeks in presence of losartan; format: functional, organism-based
# Outline: (§1)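 Male Wistar rats on L-NAME in drinking water (20 mg/kg/day) for 8 weeks, treatments in drinking water for the last 4 weeks. Thoracic aorta lysates run on SDS-PAGE and Western blotted for collagen type I, fibronectin or HNE-lysine, with β-tubulin as loading control; ECL detection, densitometry. Expressed as percent of basal; mean ± SEM of 10 experiments.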
# [2] = tested on: Rattus norvegicus; assay: Antihypertensive activity in Wistar rat assessed as change in blood protein level at 10 mg/kg/day, po measured after 8 weeks; format: functional
# Outline: (§2)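 Two-month-old male Wistar rats given L-NAME in drinking water (20 mg/kg/day) for 8 weeks; from week 4, test treatments also in drinking water daily (12.00-18.00 h). Sacrificed under halothane anesthesia at 8 weeks; serum biochemical parameters measured by automatic analyzer. Mean ± SEM of 10 rats; nonparametric statistics.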
# [3] = tested on: Rattus norvegicus; assay: Antihypertensive activity in Wistar rat assessed as change in blood Na+ level at 10 mg/kg/day, po measured after 8 weeks in presence of losartan; format: functional
# [4] = tested on: Rattus norvegicus; assay: Antihypertensive activity in Wistar rat assessed as change in blood AST level at 10 mg/kg/day, po measured after 8 weeks in presence of losartan; format: functional
# [5] = tested on: Rattus norvegicus; assay: Antihypertensive activity in Wistar rat assessed as decrease in L-NAME-induced collagen 1 level in vessel walls at 10 mg/kg/day, po for 4 weeks in presence of losartan; format: functional, organism-based; outline: as §1
# [6] = tested on: Rattus norvegicus; assay: Antihypertensive activity in Wistar rat assessed as change in blood triglyceride level at 10 mg/kg/day, po measured after 8 weeks in presence of losartan; format: functional; outline: as §2
# [7] = tested on: Rattus norvegicus; assay: Antihypertensive activity in Wistar rat assessed as change in blood Na+ level at 10 mg/kg/day, po measured after 8 weeks; format: functional
# [8] = tested on: Rattus norvegicus; assay: Plasma concentration in po dosed Wistar rat assessed as EXP-3174 level after 4 weeks in presence of losartan; format: ADME, organism-based; conditions: in vivo, 672 h
# Outline: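 Separate groups of Wistar rats dosed in drinking water for 4 weeks (n = 4-6 per group), then sacrificed and plasma analyzed by HPLC-MS/MS (triple quadrupole, electrospray), isocratic MeOH/water with 0.1% formic acid, 40 °C. Two plasma samples per animal; mean ± SEM.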
# [9] = tested on: Rattus norvegicus; assay: Antihypertensive activity in Wistar rat assessed as change in blood LDH level at 10 mg/kg/day, po measured after 8 weeks; format: functional
# [10] = tested on: Rattus norvegicus; assay: Antihypertensive activity in Wistar rat assessed as change in blood […] level at 10 mg/kg/day, po measured after 8 weeks in presence of losartan; format: functional
# [11] = tested on: Rattus norvegicus; assay: Antihypertensive activity in Wistar rat assessed as change in blood protein level at 10 mg/kg/day, po measured after 8 weeks in presence of losartan; format: functional; outline: as §2
# [12] = tested on: Rattus norvegicus; assay: Antihypertensive activity in Wistar rat assessed as change in blood calcium level at 10 mg/kg/day, po measured after 8 weeks; format: functional
# [13] = tested on: Rattus norvegicus; assay: Antihypertensive activity in Wistar rat assessed as change in blood creatinine level at 10 mg/kg/day, po measured after 8 weeks; format: functional; outline: as §2
# [14] = tested on: Rattus norvegicus; assay: Antihypertensive activity in Wistar rat assessed as change in blood glucose level at 10 mg/kg/day, po measured after 8 weeks; format: functional; outline: as §2
# [15] = tested on: Rattus norvegicus; assay: Antihypertensive activity in Wistar rat assessed as change in blood creatinine level at 10 mg/kg/day, po measured after 8 weeks in presence of losartan; format: functional; outline: as §2
# [16] = tested on: Rattus norvegicus; assay: Antihypertensive activity in Wistar rat assessed as change in blood urea level at 10 mg/kg/day, po measured after 8 weeks; format: functional; outline: as §2
# [17] = tested on: Rattus norvegicus; assay: Antihypertensive activity in Wistar rat assessed as change in blood cholesterol level at 10 mg/kg/day, po measured after 8 weeks in presence of losartan; format: functional
# [18] = tested on: Rattus norvegicus; assay: Antihypertensive activity in Wistar rat assessed as change in blood urea level at 10 mg/kg/day, po measured after 8 weeks in presence of losartan; format: functional; outline: as §2
# [19] = tested on: Rattus norvegicus; assay: Antihypertensive activity in Wistar rat assessed as change in blood LDH level at 10 mg/kg/day, po measured after 8 weeks in presence of losartan; format: functional
# [20] = tested on: Rattus norvegicus; assay: Antihypertensive activity in Wistar rat assessed as change in blood calcium level at 10 mg/kg/day, po measured after 8 weeks in presence of losartan; format: functional
# [21] = tested on: Rattus norvegicus; assay: Antihypertensive activity in Wistar rat assessed as change in blood ALT level at 10 mg/kg/day, po measured after 8 weeks; format: functional
# [22] = tested on: Rattus norvegicus; assay: Antihypertensive activity in Wistar rat assessed as change in blood cholesterol level at 10 mg/kg/day, po measured after 8 weeks; format: functional
# [23] = tested on: Rattus norvegicus; assay: Antihypertensive activity in Wistar rat assessed as change in blood ALT level at 10 mg/kg/day, po measured after 8 weeks in presence of losartan; format: functional
# [24] = tested on: Rattus norvegicus; assay: Antihypertensive activity in Wistar rat assessed as change in blood AST level at 10 mg/kg/day, po measured after 8 weeks; format: functional
# [25] = tested on: Rattus norvegicus; assay: Antihypertensive activity in Wistar rat assessed as change in blood glucose level at 10 mg/kg/day, po measured after 8 weeks in presence of losartan; format: functional; outline: as §2
# [26] = tested on: Rattus norvegicus; assay: Antihypertensive activity in Wistar rat assessed as decrease in L-NAME-induced fibronectin content in vessel walls at 10 mg/kg/day, po for 4 weeks in presence of losartan; format: functional, organism-based; outline: as §1
# [27] = tested on: Rattus norvegicus; assay: Antihypertensive activity in Wistar rat assessed as change in blood triglyceride level at 10 mg/kg/day, po measured after 8 weeks; format: functional; outline: as §2
# [28] = tested on: Rattus norvegicus; assay: Antihypertensive activity in Wistar rat assessed as change in blood […] level at 10 mg/kg/day, po measured after 8 weeks; format: functional
smiles,measurement,setting,value
O=C(O)CCc1ccc(O)c(O)c1 [DIHYDROCAFFEIC ACID],Activity,[1],Active
same,Activity,[2],5.2 g/dL
same,Activity,[3],148 mmol/L
same,Activity,[4],93 IU/L
same,Activity,[5],Active
same,Activity,[6],69 mg/dL
same,Activity,[7],148 mmol/L
same,concentration,[8],0.0194 µM
same,Activity,[9],591 IU/L
same,Activity,[10],4.2 mmol/L
same,Activity,[11],4 g/dL
same,Activity,[12],8.8 mg/dL
same,Activity,[13],0.47 mg/dL
same,Activity,[14],170 mg/dL
same,Activity,[15],0.44 mg/dL
same,Activity,[16],27 mg/dL
same,Activity,[17],54 mg/dL
same,Activity,[18],24 mg/dL
same,Activity,[19],610 IU/L
same,Activity,[20],8.5 mg/dL
same,Activity,[21],24 IU/L
same,Activity,[22],58 mg/dL
same,Activity,[23],22 IU/L
same,Activity,[24],77 IU/L
same,Activity,[25],168 mg/dL
same,Activity,[26],Active
same,Activity,[27],70 mg/dL
same,Activity,[28],4.1 mmol/L
